Activity calls are given as the source filed them. The calls are words filed in the database; no cut-off is given here.
Columns and labels:
[1] = target: T1, Presequence protease, mitochondrial (Homo sapiens) (UniProt Q5JRX3); test: Agonist activity at human PreP assessed as degradation of ATP synthase pF1beta subunit (2 to 54) at 1 uM after 2.5 hrs by Immunoblotting assay
T1 sequence (whole entry): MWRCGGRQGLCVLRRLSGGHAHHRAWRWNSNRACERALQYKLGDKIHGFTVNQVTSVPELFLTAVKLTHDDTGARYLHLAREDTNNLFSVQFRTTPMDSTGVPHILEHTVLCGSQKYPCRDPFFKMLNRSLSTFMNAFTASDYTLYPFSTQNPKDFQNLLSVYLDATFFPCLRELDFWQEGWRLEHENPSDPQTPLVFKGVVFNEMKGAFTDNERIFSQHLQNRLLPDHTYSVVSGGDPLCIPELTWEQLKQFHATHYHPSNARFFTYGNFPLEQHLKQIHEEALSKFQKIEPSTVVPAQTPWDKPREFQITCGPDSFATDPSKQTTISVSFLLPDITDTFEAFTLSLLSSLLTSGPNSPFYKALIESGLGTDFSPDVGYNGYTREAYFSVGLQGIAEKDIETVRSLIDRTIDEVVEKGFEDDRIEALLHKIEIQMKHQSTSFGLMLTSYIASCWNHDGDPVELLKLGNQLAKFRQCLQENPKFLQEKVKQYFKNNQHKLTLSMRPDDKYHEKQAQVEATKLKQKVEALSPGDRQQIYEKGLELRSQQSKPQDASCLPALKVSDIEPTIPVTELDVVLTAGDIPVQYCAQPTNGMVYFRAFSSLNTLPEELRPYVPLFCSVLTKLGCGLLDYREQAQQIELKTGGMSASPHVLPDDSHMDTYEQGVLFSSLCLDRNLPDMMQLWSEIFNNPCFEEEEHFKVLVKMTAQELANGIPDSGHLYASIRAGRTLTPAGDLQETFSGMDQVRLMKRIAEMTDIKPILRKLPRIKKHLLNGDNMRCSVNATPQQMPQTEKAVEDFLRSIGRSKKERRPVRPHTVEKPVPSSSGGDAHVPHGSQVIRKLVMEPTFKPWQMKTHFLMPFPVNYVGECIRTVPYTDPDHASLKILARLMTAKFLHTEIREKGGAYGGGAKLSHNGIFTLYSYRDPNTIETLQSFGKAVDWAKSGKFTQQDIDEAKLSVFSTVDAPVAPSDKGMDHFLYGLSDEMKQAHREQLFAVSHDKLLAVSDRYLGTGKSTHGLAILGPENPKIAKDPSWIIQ

[2] = target: T2, Presequence protease, mitochondrial (Homo sapiens, UniProt Q5JRX3); test: (§1) Agonist activity at human PreP assessed as degradation of biotin-labeled amyloid beta (1 to 42) after 2.5 hrs by Immunoblotting assay
T2 sequence (Q5JRX3 whole entry): T1 sequence (whole entry)
Method in brief: (§2)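 Biotin-labeled Aβ(1–42) (0.02 μg) incubated 2.5 h with 1 μg purified hPreP in 20 mM HEPES-KOH pH 8.0 with 10 mM MgCl2, compound 0.00001–100 μM. Products were run on 12% Bis-Tris gel and transferred to nitrocellulose. Membrane dried and blocked in 2% milk-PBS, then probed with ExtrAvidin peroxidase and ECL. Degradation measured relative to enzyme alone. EC50 from nonlinear log(agonist) vs normalized response regression.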

[3] = target: T1, Presequence protease, mitochondrial (Homo sapiens); test: as §1
Method in brief: as §2

[4] = target: T2, Presequence protease, mitochondrial; test: Agonist activity at human PreP assessed as degradation of ATP synthase pF1beta subunit (2 to 56) after 2.5 hrs by Immunoblotting assay; details: in the assay text read “(2 to 54)” for “(2 to 56)”
Method in brief: (§3)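 Purified human PreP (1 μg) incubated with biotin-labeled pF1β (2–54) presequence peptide (0.02 μg) in 20 mM HEPES-KOH pH 8.0, 10 mM MgCl2, with compound at 0.00001–100 μM, for 2.5 h. Reactions were stopped with sample buffer and resolved on 12% Bis-Tris gel. Blot probed with anti-F1β (1:2000), HRP anti-rabbit, ECL. Bands quantified by densitometry versus hPreP alone. EC50 from nonlinear log(agonist) vs normalized response fit.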

[5] = target: T1, Presequence protease, mitochondrial (Homo sapiens); test: Agonist activity at human PreP assessed as degradation of ATP synthase pF1beta subunit (2 to 56) after 2.5 hrs by Immunoblotting assay relative to control; details: in the assay text read “(2 to 54)” for “(2 to 56)”
Method in brief: as §3

[6] = target: T1, Presequence protease, mitochondrial (Homo sapiens); test: Agonist activity at human PreP assessed as degradation of ATP synthase pF1beta subunit (2 to 54) after 2.5 hrs by Immunoblotting assay
[7] = target: T1, Presequence protease, mitochondrial (Homo sapiens); test: Agonist activity at human PreP assessed as degradation of biotin-labeled amyloid beta (1 to 42) after 2.5 hrs by Immunoblotting assay relative to control
Method in brief: as §2

[8] = target: T2, Presequence protease, mitochondrial; test: Agonist activity at human PreP assessed as degradation of fluorogenic substrate V measured for 10 mins by fluorometric analysis
[9] = target: T1, Presequence protease, mitochondrial (Homo sapiens); test: Agonist activity at human PreP assessed as degradation of fluorogenic substrate V at 1 uM measured for 10 mins by fluorometric analysis
[10] = target: T1, Presequence protease, mitochondrial (Homo sapiens); test: Agonist activity at human PreP assessed as degradation of biotin-labeled amyloid beta (1 to 42) up to 1 uM after 2.5 hrs by Immunoblotting assay
Method in brief: as §2

SMILES: O=[N+]([O-])c1ccc2c(c1)N(Cc1cc(Br)ccc1O)C(c1cc(Br)ccc1O)N2Cc1cc(Br)ccc1O (stereo not given)
- Activity [1]: Active
- EC50 [2]: 402 nM
- Activity [3]: Dose-dependent effect
- EC50 [4]: 601 nM
- Activity [5]: 55%
- Activity [6]: Dose-dependent effect
- Activity [7]: 54%
- EC50 [8]: 57 nM
- fold change (FC) [9]: 1.8
- Activity [10]: Active

Source: ChEMBL document CHEMBL3124788, “Identification of human presequence protease (hPreP) agonists for the treatment of Alzheimer's disease” (Eur J Med Chem, 2014)
